Measurements as given in ChEMBL document CHEMBL1275535, “Pharmacodynamic modeling of aminoglycosides against Pseudomonas aeruginosa and Acinetobacter baumannii: identifying dosing regimens to suppress resistance development” (2008).
Values after ≈ are worked out from the molar mass of the structure shown. Active and inactive are the calls of the source. The rule behind the calls is not given here.

Key:
Pseudomonas aeruginosa [1] = test: Ratio of Cmax to MIC for Pseudomonas aeruginosa ATCC 27853 in PK/PD model at 2000 mg administered every 24 hrs; format: functional
Acinetobacter baumannii [2] = test: Bactericidal activity against Acinetobacter baumannii ATCC BAA 747 assessed as growth rate constant for the bacterial population by time-kill study; format: functional
Summary of the method: (§1)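 24-h time-kill data at a baseline inoculum of 10^7 CFU/ml were fitted to a mathematical model of a heterogeneous population. The fit ran in two steps. Growth rate (Kg) and maximal population size came from placebo control experiments. Those estimates were then held fixed while the kill-function parameters (maximal kill rate, concentration for 50% of maximal kill) were fitted to all active-treatment data together.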

Acinetobacter baumannii [3] = test: Bactericidal activity against Acinetobacter baumannii ATCC BAA 747 assessed as concentration to achieve 50% of the maximal kill rate for the bacterial population by time-kill study; format: functional; summary of the method: as §1
Acinetobacter baumannii [4] = test: Antibacterial activity against Acinetobacter baumannii ATCC BAA 747 after 24 hrs by modified broth macrodilution method; format: functional; conditions: ATCC BAA 747, 24 h
Summary of the method: (§2)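 Ca-MHB broth macrodilution per modified CLSI method, with serial twofold aminoglycoside dilutions and about 5 x 10^5 CFU/ml final inoculum from isolates subcultured twice on 5% blood agar. MIC was the lowest concentration with no visible growth after 24 h at 35°C in ambient air. Run in duplicate and repeated on at least one separate day.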

Acinetobacter baumannii [5] = test: Bactericidal activity against Acinetobacter baumannii ATCC BAA 747 assessed as maximal kill rate constant for the bacterial population by time-kill study; format: functional; summary of the method: as §1
Pseudomonas aeruginosa [6] = test: Ratio of Cmax to MIC for Pseudomonas aeruginosa ATCC 27853 in PK/PD model at 1500 mg administered every 12 hrs; format: functional
Acinetobacter baumannii [7] = test: Bactericidal activity against Acinetobacter baumannii ATCC BAA 747 at >16 mg/liter after 2 hrs by time-kill study; format: functional, organism-based
Acinetobacter baumannii [8] = test: Bactericidal activity against Acinetobacter baumannii ATCC BAA 747 assessed as maximum population size by time-kill study; format: functional; summary of the method: as §1
Pseudomonas aeruginosa [9] = test: Bactericidal activity against Pseudomonas aeruginosa ATCC 27853 assessed as growth rate constant for the bacterial population by time-kill study; format: functional, organism-based
Summary of the method: (§3)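 Parameters were fitted by mathematical modeling to 24 h time-kill data with gentamicin at 0 to 32 mg/liter and a baseline inoculum of 10^7 CFU/ml. Intrinsic growth rate (Kg) and maximal population size came from placebo controls. Kill-function parameters were then fitted to all active-treatment data simultaneously.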

Pseudomonas aeruginosa [10] = test: Bactericidal activity against Pseudomonas aeruginosa ATCC 27853 assessed as concentration to achieve 50% of the maximal kill rate for the bacterial population by time-kill study; format: functional, organism-based; summary of the method: as §3
Pseudomonas aeruginosa [11] = test: Antibacterial activity against Pseudomonas aeruginosa ATCC 27853 after 24 hrs by modified broth macrodilution method; format: functional, organism-based; summary of the method: as §2
Pseudomonas aeruginosa [12] = test: Bactericidal activity against Pseudomonas aeruginosa ATCC 27853 assessed as maximal kill rate constant for the bacterial population by time-kill study; format: functional, organism-based; summary of the method: as §3
Pseudomonas aeruginosa [13] = test: Bactericidal activity against Pseudomonas aeruginosa ATCC 27853 assessed as maximum population size by time-kill study; format: functional, organism-based; summary of the method: as §3

| Molecule | Ratio (Pseudomonas aeruginosa [1]) | Activity (Acinetobacter baumannii [2]) [h⁻¹] | C50k (Acinetobacter baumannii [3]) [mg/L] | MBC (Acinetobacter baumannii [4]) [µg/mL] | MIC (Acinetobacter baumannii [4]) [µg/mL] | Activity (Acinetobacter baumannii [5]) [h⁻¹] | Ratio (Pseudomonas aeruginosa [6]) | Activity (Acinetobacter baumannii [7]) | Activity (Acinetobacter baumannii [8]) [×10⁸ CFU/ml] | Activity (Pseudomonas aeruginosa [9]) [h⁻¹] | C50k (Pseudomonas aeruginosa [10]) [mg/L] | MBC (Pseudomonas aeruginosa [11]) [µg/mL] | MIC (Pseudomonas aeruginosa [11]) [µg/mL] | Activity (Pseudomonas aeruginosa [12]) [h⁻¹] | Activity (Pseudomonas aeruginosa [13]) [×10⁸ CFU/ml] |
| --- | --- | --- | --- | --- | --- | --- | --- | --- | --- | --- | --- | --- | --- | --- | --- |
| NCC[C@H](O)C(=O)N[C@@H]1C[C@H](N)[C@@H](O[C@H]2O[C@H](CN)[C@@H](O)[C@H](O)[C@H]2O)[C@H](O)[C@H]1O[C@H]1O[C@H](CO)[C@@H](O)[C@H](N)[C@H]1O [AMIKACIN] | 20 | 0.55 | 1.56 | 8 (≈ 13.7 µM) | 4 (≈ 6.83 µM) | 27.81 | 13 | Active | 6.62 |  |  |  |  |  |  |
| GENTAMICIN | 30 |  |  |  |  |  | 36 |  |  | 0.48 | 0.72 | 2 | 2 | 4.68 | 9.8 |
